Experimental findings from ChEMBL document CHEMBL4118130, “Modular synthesis of new C-aryl-nucleosides and their anti-CML activity” (Bioorg Med Chem Lett, 2018) are described below.

SMILES strings stand for the structures. Activity calls are given as the source filed them. No cut-off for these calls is given here.

The subject of test [1] is K562. As to the kind of experiment: Cytotoxicity in drug sensitive human K562 cells assessed as reduction in cell viability at 10 uM incubated for 48 hrs by XTT assay relative to imatinib. The format is functional.
For test [2], the system named is K-562R. Put plainly: Cytotoxicity in imatinib-resistant human K562R cells assessed as reduction cell viability incubated for 48 hrs by XTT assay. The format is functional, cell-based. In a few lines: (§1)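 K562-S (imatinib-sensitive) or K562-R (imatinib-resistant) CML cells were exposed to a range of concentrations for 48 h. Viability was read by XTT, and the IC50 was derived from the dose-response.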
In general terms: Formazan colour is commonly taken as a measure of viable cells.

For test [3], the system named is K562. Put plainly: Cytotoxicity in drug sensitive human K562 cells assessed as reduction cell viability incubated for 48 hrs by XTT assay. The format is functional, cell-based. The settings on record: for IC50: K562, 48 h. In a few lines:
as §1

The subject of test [4] is K562. Put plainly: Induction of apoptosis in drug sensitive human K562 cells assessed as induction of PARP cleavage after 6 hrs by Western blot method. The format is functional, cell-based. In outline:
(§2)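 Cell lysates were probed by western blot for procaspase 3 and for PARP, its preferred substrate, in K562-S and K562-R cells. Cleavage was scored after 6 h and 24 h of treatment.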
(Immunoblotting shows a protein as a band on a membrane.)

In test [5] the test system is K-562R. Put plainly: Induction of apoptosis in imatinib-resistant human K562R cells assessed as induction of PARP cleavage after 6 hrs by Western blot method. Format: functional, cell-based. In outline: as §2
The subject of test [6] is K562. As to the kind of experiment: Induction of apoptosis in drug sensitive human K562 cells assessed as induction of caspase-3 cleavage after 6 hrs by Western blot method. The format is functional, cell-based. In a few lines: as §2
In test [7] the test system is K562. As to the kind of experiment: Induction of apoptosis in drug sensitive human K562 cells assessed as induction of caspase-3 cleavage after 24 hrs by Western blot method. Format: functional, cell-based. In a few lines: as §2
Test [8] deals with K562. As to the kind of experiment: Potency index, ratio of IC50 for AICAR to IC50 for test compound in drug sensitive human K562 cells assessed as reduction cell viability incubated for 48 hrs by XTT assay. Format: functional.
Test [9] relates to K562. Put plainly: Inhibition of autophagy in drug sensitive human K562 cells assessed as reduction in LC3-II accumulation by Western blot method. The format is functional, cell-based. In a few lines:
(§3)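 Western blot of LC3 lipidation and cleavage, scored as conversion of LC3-I to LC3-II, in K562-S and K562-R cells. Untreated cells served as the baseline for LC3-II accumulation.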

For test [10], the system named is K-562R. As to the kind of experiment: Induction of apoptosis in imatinib-resistant human K562R cells assessed as induction of caspase-3 cleavage after 6 hrs by Western blot method. Format: functional, cell-based. In outline:
as §2

Test [11] concerns K562. As to the kind of experiment: Induction of apoptosis in drug sensitive human K562 cells assessed as induction of PARP cleavage after 24 hrs by Western blot method. Format: functional, cell-based. In outline:
as §2

Test [12] relates to K-562R. Put plainly: Inhibition of autophagy in imatinib-resistant human K562R cells assessed as reduction in LC3-II accumulation by Western blot method. Format: functional, cell-based. In outline:
as §3

In test [13] the test system is K-562R. Put plainly: Induction of apoptosis in imatinib-resistant human K562R cells assessed as induction of PARP cleavage after 24 hrs by Western blot method. Format: functional, cell-based. In outline:
as §2

The test system of test [14] is K-562R. Put plainly: Induction of apoptosis in imatinib-resistant human K562R cells assessed as induction of caspase-3 cleavage after 24 hrs by Western blot method. The format is functional, cell-based. In outline: as §2

For `COc1ccc(-c2ccc(C)cc2)cc1[C@@H]1O[C@H](COC(C)=O)[C@@H](OC(C)=O)[C@H]1OC(C)=O`, the outcome in [1] was Active.

`COc1ccc(-c2ccco2)cc1[C@@H]1O[C@H](COC(C)=O)[C@@H](OC(C)=O)[C@H]1OC(C)=O`: the result in [1] was Active.

For `COc1ccc(C#Cc2ccc(OC)c([C@@H]3O[C@H](CO)[C@@H](O)[C@H]3O)c2)cc1`, the result in test [1] was Active.

For `COc1ccc(-c2cccc3ccccc23)cc1[C@@H]1O[C@H](CO)[C@@H](O)[C@H]1O`, the outcome in test [1] was Active.

For the molecule `COc1ccc(C#Cc2ccc(OC)c([C@@H]3O[C@H](COC(C)=O)[C@@H](OC(C)=O)[C@H]3OC(C)=O)c2)cc1`, the Activity in test [1] is above 30%.

What is called IC50 is the concentration at which inhibition is half-maximal. Consider `Cc1ccc(NC(=O)c2ccc(CN3CCN(C)CC3)cc2)cc1Nc1nccc(-c2cccnc2)n1` [IMATINIB], for which the IC50 in test [2] is above 50 µM; in test [3] it was 1.1 µM.

Take `COc1ccc(C#Cc2ccccc2)cc1[C@@H]1O[C@H](COC(C)=O)[C@@H](OC(C)=O)[C@H]1OC(C)=O`: in test [1], the result was inactive.

With `COc1ccc(-c2ccccc2)cc1[C@@H]1O[C@H](COC(C)=O)[C@@H](OC(C)=O)[C@H]1OC(C)=O`, the outcome in test [1] was Active.

Consider `COc1ccc(-c2cc3ccccc3s2)cc1[C@@H]1O[C@H](COC(C)=O)[C@@H](OC(C)=O)[C@H]1OC(C)=O`, for which the outcome in [4], in test [5], in test [6], in [7], in test [10] and in test [11] was inactive. The result in test [13] and in [14] was inactive. The IC50 in test [2] was determined as 2.9 µM; in test [3], 4 µM. Besides, in test [8], the “Ratio IC50” value is 200. Moreover, the Activity result in [3] is “Dose-dependent effect”; in test [1], >30 - 80%. Also, the inhibition result in [9] and in test [12] was “Active” each time.

For the molecule `COc1ccc(-c2ccco2)cc1[C@@H]1O[C@H](CO)[C@@H](O)[C@H]1O`, in test [1], the result was Active.

As to `COc1ccc(C#Cc2ccc(C)cc2)cc1[C@@H]1O[C@H](CO)[C@@H](O)[C@H]1O`, the outcome in [1] was Active.

As for `COc1ccc(-c2cc3ccccc3s2)cc1[C@@H]1O[C@H](CO)[C@@H](O)[C@H]1O`, in test [1], the Activity came to 16%.

For `COc1ccc(-c2cccc3ccccc23)cc1[C@@H]1O[C@H](COC(C)=O)[C@@H](OC(C)=O)[C@H]1OC(C)=O`, in test [1], the Activity was above 30%.

On to `COc1ccc(-c2cccn2C)cc1[C@@H]1O[C@H](CO)[C@@H](O)[C@H]1O`, for which the result in test [1] was Active.

As for `COc1ccc(-c2ccc3[nH]ccc3c2)cc1[C@@H]1O[C@H](COC(C)=O)[C@@H](OC(C)=O)[C@H]1OC(C)=O`, the result in test [1] was Active.

For `COc1ccc(C#Cc2ccsc2)cc1[C@@H]1O[C@H](CO)[C@@H](O)[C@H]1O`, in [1], the result was Active.

With `COc1ccc(C#Cc2ccsc2)cc1[C@@H]1O[C@H](COC(C)=O)[C@@H](OC(C)=O)[C@H]1OC(C)=O`, the result in [1] was inactive.

Take `COc1ccc(-c2cccn2C)cc1[C@@H]1O[C@H](COC(C)=O)[C@@H](OC(C)=O)[C@H]1OC(C)=O`: the result in [1] was Active.

For the molecule `COc1ccc(C#Cc2ccc(C)cc2)cc1[C@@H]1O[C@H](COC(C)=O)[C@@H](OC(C)=O)[C@H]1OC(C)=O`, the result in test [1] was Active.

As for `COc1ccc(-c2cccs2)cc1[C@@H]1O[C@H](CO)[C@@H](O)[C@H]1O`, the outcome in test [1] was Active.

Regarding `COc1ccc(C#Cc2ccc(F)cc2)cc1[C@@H]1O[C@H](COC(C)=O)[C@@H](OC(C)=O)[C@H]1OC(C)=O`, the outcome in test [1] was Active.

Turning to `COc1ccc(-c2ccc3[nH]ccc3c2)cc1[C@@H]1O[C@H](CO)[C@@H](O)[C@H]1O`, in test [1], the outcome was Active.

As to `COc1ccc(C#Cc2ccccc2)cc1[C@@H]1O[C@H](CO)[C@@H](O)[C@H]1O`, in test [1], the result was Active.

Consider `COc1ccc(C#Cc2ccc(F)cc2)cc1[C@@H]1O[C@H](CO)[C@@H](O)[C@H]1O`, for which the result in [1] was Active.

Take `NC(=O)c1ncn([C@@H]2O[C@H](CO)[C@@H](O)[C@H]2O)c1N` [ACADESINE]: the IC50 in test [2] stood at 800 µM.

`COc1ccc(-c2ccccc2)cc1[C@@H]1O[C@H](CO)[C@@H](O)[C@H]1O`: the outcome in test [1] was Active.

`COc1ccc(-c2cccs2)cc1[C@@H]1O[C@H](COC(C)=O)[C@@H](OC(C)=O)[C@H]1OC(C)=O`: the Activity in [1] was above 30%.

Regarding `COc1ccc(-c2ccc(C)cc2)cc1[C@@H]1O[C@H](CO)[C@@H](O)[C@H]1O`, the outcome in [1] was Active.
